Measurements: ChEMBL document CHEMBL1255554, “9-Dihydroerythromycins as non-antibiotic motilin receptor agonists” (Bioorg Med Chem Lett, 2010)
Values after ≈ are worked out from the molar mass of the structure shown.

Experiments:
Motilin receptor = Motilin receptor (Oryctolagus cuniculus, UniProt A5A4K8); test: Agonist activity at motilin receptor in rabbit smooth muscle assessed as increase of muscle contraction; format: functional
Streptococcus pneumoniae = test: Antibacterial activity against erythromycin-sensitive Streptococcus pneumoniae ATCC 6301; format: functional
Outline: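 Minimal growth inhibitory concentration (MIC) determined against the highly erythromycin-sensitive strain Streptococcus pneumoniae ATCC6301.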

[1] = target: Motilin receptor (Oryctolagus cuniculus) (UniProt A5A4K8); test: Agonist activity at motilin receptor in rabbit smooth muscle assessed as increase of muscle contraction at EC90 concentration treated three cycles of administration measured after 4th dose; format: functional
Outline: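 Rabbit smooth muscle strip contractility assay. Drug given at its EC90 concentration for three cycles of administration and washout. The contractile response is expressed as % response at the 4th dose.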

hERG (KCNH2) = hERG (KCNH2) (Homo sapiens, UniProt Q12809); test: Inhibition of human ERG expressed in HEK cells at 30 uM; format: cell-based, HEK293; conditions: HEK cells expressing human ERG
hERG (KCNH2), sequence (Q12809 whole entry): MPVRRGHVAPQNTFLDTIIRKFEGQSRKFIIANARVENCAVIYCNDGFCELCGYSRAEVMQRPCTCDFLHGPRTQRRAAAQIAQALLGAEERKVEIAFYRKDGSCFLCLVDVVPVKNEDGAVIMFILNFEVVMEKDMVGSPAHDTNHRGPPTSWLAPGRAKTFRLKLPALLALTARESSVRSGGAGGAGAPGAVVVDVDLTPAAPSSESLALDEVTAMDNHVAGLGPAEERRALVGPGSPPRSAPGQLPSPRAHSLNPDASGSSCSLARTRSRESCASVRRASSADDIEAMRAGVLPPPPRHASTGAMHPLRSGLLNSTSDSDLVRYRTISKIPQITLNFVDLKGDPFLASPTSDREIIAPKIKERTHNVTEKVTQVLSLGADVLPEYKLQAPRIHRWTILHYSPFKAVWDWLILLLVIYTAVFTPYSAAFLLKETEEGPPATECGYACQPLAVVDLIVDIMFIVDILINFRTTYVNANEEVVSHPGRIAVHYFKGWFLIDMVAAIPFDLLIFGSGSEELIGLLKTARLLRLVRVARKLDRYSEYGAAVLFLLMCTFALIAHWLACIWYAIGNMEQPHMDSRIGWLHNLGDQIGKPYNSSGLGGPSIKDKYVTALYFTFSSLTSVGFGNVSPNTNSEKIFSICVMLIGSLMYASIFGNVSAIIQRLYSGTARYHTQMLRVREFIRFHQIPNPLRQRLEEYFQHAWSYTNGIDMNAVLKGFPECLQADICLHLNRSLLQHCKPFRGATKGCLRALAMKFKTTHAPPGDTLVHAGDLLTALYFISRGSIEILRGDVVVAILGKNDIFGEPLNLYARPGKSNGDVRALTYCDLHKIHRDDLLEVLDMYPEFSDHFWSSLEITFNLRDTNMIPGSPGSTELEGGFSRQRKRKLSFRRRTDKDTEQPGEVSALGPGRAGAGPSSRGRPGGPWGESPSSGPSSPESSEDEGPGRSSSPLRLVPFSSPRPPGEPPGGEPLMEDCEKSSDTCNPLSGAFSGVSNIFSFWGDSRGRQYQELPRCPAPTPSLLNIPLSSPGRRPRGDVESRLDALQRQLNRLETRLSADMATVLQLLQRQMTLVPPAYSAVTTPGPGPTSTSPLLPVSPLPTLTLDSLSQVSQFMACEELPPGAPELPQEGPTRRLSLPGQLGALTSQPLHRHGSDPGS

Motilin receptor (Oryctolagus cuniculus), sequence (A5A4K8 as listed by the source): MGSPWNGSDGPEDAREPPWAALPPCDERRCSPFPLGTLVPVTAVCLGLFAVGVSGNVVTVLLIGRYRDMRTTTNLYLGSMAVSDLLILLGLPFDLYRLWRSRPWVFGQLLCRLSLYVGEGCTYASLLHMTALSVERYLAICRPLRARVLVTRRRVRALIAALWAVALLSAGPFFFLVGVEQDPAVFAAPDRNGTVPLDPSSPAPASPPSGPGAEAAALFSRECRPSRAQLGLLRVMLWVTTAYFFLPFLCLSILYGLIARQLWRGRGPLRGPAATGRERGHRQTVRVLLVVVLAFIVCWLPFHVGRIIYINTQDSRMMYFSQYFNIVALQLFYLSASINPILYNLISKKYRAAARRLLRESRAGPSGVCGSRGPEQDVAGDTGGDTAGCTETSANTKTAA
Motilin receptor, sequence (A5A4K8 whole entry): as the sequence (A5A4K8 as listed by the source) above

EC50 (Motilin receptor) [µM]	MIC (Streptococcus pneumoniae) [µg/mL]	Activity [1] [%]	Compound	inhibition at 30 µM (hERG (KCNH2)) [%]
0.7	–	–	CC[C@H]1OC(=O)[C@H](C)[C@@H](O[C@@H]2C[C@@](C)(OC)[C@@H](O)[C@H](C)O2)[C@H](C)[C@@H](O[C@@H]2O[C@H](C)C[C@H](N(C)CCCO)[C@H]2O)[C@](C)(O)C[C@@H](C)[C@H](O)[C@H](C)[C@@H](O)[C@]1(C)O	–
> 5	16 (≈ 21 µM)	–	CC[C@H]1OC(=O)[C@H](C)[C@@H](O[C@@H]2C[C@@](C)(OC)[C@@H](O)[C@H](C)O2)[C@H](C)[C@@H](O[C@@H]2O[C@H](C)C[C@H](NC3CCC3)[C@H]2O)[C@](C)(O)C[C@@H](C)[C@H](O)[C@H](C)[C@@H](O)[C@]1(C)O	–
0.28	> 128	89	CC[C@H]1OC(=O)[C@H](C)[C@@H](O[C@@H]2C[C@@](C)(OC)[C@@H](O)[C@H](C)O2)[C@H](C)[C@@H](O[C@@H]2O[C@H](C)C[C@H](N(C)C[C@@H](C)O)[C@H]2O)[C@](C)(O)C[C@@H](C)[C@H](O)[C@H](C)[C@@H](O)[C@H]1C	38
0.1	> 128	89	CC[C@H]1OC(=O)[C@H](C)[C@@H](O[C@@H]2C[C@@](C)(OC)[C@@H](O)[C@H](C)O2)[C@H](C)[C@@H](O[C@@H]2O[C@H](C)C[C@H](N(C)CC(C)(C)O)[C@H]2O)[C@](C)(O)C[C@@H](C)[C@H](O)[C@H](C)[C@@H](O)[C@]1(C)O	25
> 5	–	–	CC[C@H]1OC(=O)[C@H](C)[C@@H](O[C@@H]2C[C@@](C)(OC)[C@@H](O)[C@H](C)O2)[C@H](C)[C@@H](O[C@@H]2O[C@H](C)C[C@H](N(C)CC(N)=O)[C@H]2O)[C@](C)(O)C[C@@H](C)[C@H](O)[C@H](C)[C@@H](O)[C@]1(C)O	–
0.1	> 128	56	CC[C@H]1OC(=O)[C@H](C)[C@@H](O[C@@H]2C[C@@](C)(OC)[C@@H](O)[C@H](C)O2)[C@H](C)[C@@H](O[C@@H]2O[C@H](C)C[C@H](N(C)CC(C)(C)O)[C@H]2O)[C@](C)(O)C[C@@H](C)[C@H](O)[C@H](C)[C@@H](O)[C@H]1C	–
2.4	–	–	C=C(C)CN(C)[C@H]1C[C@@H](C)O[C@@H](O[C@@H]2[C@@H](C)[C@H](O[C@@H]3C[C@@](C)(OC)[C@@H](O)[C@H](C)O3)[C@@H](C)C(=O)O[C@H](CC)[C@@](C)(O)[C@H](O)[C@@H](C)[C@@H](O)[C@H](C)C[C@@]2(C)O)[C@@H]1O	–
0.31	32 (≈ 41.2 µM)	–	CC[C@H]1OC(=O)[C@H](C)[C@@H](O[C@@H]2C[C@@](C)(OC)[C@@H](O)[C@H](C)O2)[C@H](C)[C@@H](O[C@@H]2O[C@H](C)C[C@H](N(C)CC3CC3)[C@H]2O)[C@](C)(O)C[C@@H](C)[C@H](O)[C@H](C)[C@@H](O)[C@]1(C)O	–
3.8	–	–	CC[C@H]1OC(=O)[C@H](C)[C@@H](O[C@@H]2C[C@@](C)(OC)[C@@H](O)[C@H](C)O2)[C@H](C)[C@@H](O[C@@H]2O[C@H](C)C[C@H](N(C)CCF)[C@H]2O)[C@](C)(O)C[C@@H](C)[C@H](O)[C@H](C)[C@@H](O)[C@]1(C)O	–
7.7	–	–	CC[C@H]1OC(=O)[C@H](C)[C@@H](O[C@@H]2C[C@@](C)(OC)[C@@H](O)[C@H](C)O2)[C@H](C)[C@@H](O[C@@H]2O[C@H](C)C[C@H](N(C)CCOC)[C@H]2O)[C@](C)(O)C[C@@H](C)[C@H](O)[C@H](C)[C@@H](O)[C@]1(C)O	–
0.363	–	81	CC[C@H]1OC(=O)[C@H](C)[C@@H](O[C@@H]2C[C@@](C)(OC)[C@@H](O)[C@H](C)O2)[C@H](C)[C@@H](O[C@@H]2O[C@H](C)C[C@H](N(C)CC(C)C)[C@H]2O)[C@](C)(O)C[C@@H](C)[C@H](O)[C@H](C)[C@@H](O)[C@]1(C)O	–
> 5	> 128	–	CC[C@H]1OC(=O)[C@H](C)[C@@H](O[C@@H]2C[C@@](C)(OC)[C@@H](O)[C@H](C)O2)[C@H](C)[C@@H](O[C@@H]2O[C@H](C)C[C@H](NC(C)C)[C@H]2O)[C@](C)(O)C[C@@H](C)[C@H](O)[C@H](C)[C@@H](O)[C@]1(C)O	–
0.46	> 128	93	CC[C@H]1OC(=O)[C@H](C)[C@@H](O[C@@H]2C[C@@](C)(OC)[C@@H](O)[C@H](C)O2)[C@H](C)[C@@H](O[C@@H]2O[C@H](C)C[C@H](N(C)C[C@@H](C)O)[C@H]2O)[C@](C)(O)C[C@@H](C)[C@H](O)[C@H](C)[C@@H](O)[C@]1(C)O	–

Continued, molecule first:

Compound	EC50 (Motilin receptor) [µM]	MIC (Streptococcus pneumoniae) [µg/mL]	Activity [1] [%]	inhibition at 30 µM (hERG (KCNH2)) [%]
CC[C@H]1OC(=O)[C@H](C)[C@@H](O[C@@H]2C[C@@](C)(OC)[C@@H](O)[C@H](C)O2)[C@H](C)[C@@H](O[C@@H]2O[C@H](C)C[C@H](N(C)CCO)[C@H]2O)[C@](C)(O)C[C@@H](C)[C@H](O)[C@H](C)[C@@H](O)[C@]1(C)O	0.21	8 (≈ 10.4 µM)	86	–
CC[C@H]1OC(=O)[C@H](C)[C@@H](O[C@@H]2C[C@@](C)(OC)[C@@H](O)[C@H](C)O2)[C@H](C)[C@@H](O[C@@H]2O[C@H](C)C[C@H](N(C)CCN)[C@H]2O)[C@](C)(O)C[C@@H](C)[C@H](O)[C@H](C)[C@@H](O)[C@]1(C)O	7.3	–	–	–
CC[C@H]1OC(=O)[C@H](C)[C@@H](O[C@@H]2C[C@@](C)(OC)[C@@H](O)[C@H](C)O2)[C@H](C)[C@@H](O[C@@H]2O[C@H](C)C[C@H](N(C)C(C)C)[C@H]2O)[C@](C)(O)C[C@@H](C)[C@H](O)[C@H](C)[C@@H](O)[C@H]1C	0.106	128 (≈ 171 µM)	79	–
CC[C@H]1OC(=O)[C@H](C)[C@@H](O[C@@H]2C[C@@](C)(OC)[C@@H](O)[C@H](C)O2)[C@H](C)[C@@H](O[C@@H]2O[C@H](C)C[C@H](N(C)CC(O)CO)[C@H]2O)[C@](C)(O)C[C@@H](C)[C@H](O)[C@H](C)[C@@H](O)[C@]1(C)O (stereo not given in full)	2.5	–	–	–
CC[C@H]1OC(=O)[C@H](C)[C@@H](O[C@@H]2C[C@@](C)(OC)[C@@H](O)[C@H](C)O2)[C@H](C)[C@@H](O[C@@H]2O[C@H](C)C[C@H](N(C)C3CCCC3)[C@H]2O)[C@](C)(O)C[C@@H](C)[C@H](O)[C@H](C)[C@@H](O)[C@]1(C)O	> 5	128 (≈ 162 µM)	–	–
CC[C@H]1OC(=O)[C@H](C)[C@@H](O[C@@H]2C[C@@](C)(OC)[C@@H](O)[C@H](C)O2)[C@H](C)[C@@H](O[C@@H]2O[C@H](C)C[C@H](N(C)C3CCC3)[C@H]2O)[C@](C)(O)C[C@@H](C)[C@H](O)[C@H](C)[C@@H](O)[C@H]1C	0.3	> 128	71	–
CC[C@H]1OC(=O)[C@H](C)[C@@H](O[C@H]2C[C@@](C)(OC)[C@@H](O)[C@H](C)O2)[C@H](C)[C@@H](O[C@@H]2O[C@H](C)C[C@H](N(C)C)[C@H]2O)[C@](C)(O)C[C@@H](C)C(=O)[C@H](C)[C@@H](O)[C@]1(C)O [ERYTHROMYCIN]	–	0.03 (≈ 0.0409 µM)	–	–
CC[C@H]1OC(=O)[C@H](C)[C@@H](O[C@@H]2C[C@@](C)(OC)[C@@H](O)[C@H](C)O2)[C@H](C)[C@@H](O[C@@H]2O[C@H](C)C[C@H](N(C)C[C@H](C)O)[C@H]2O)[C@](C)(O)C[C@@H](C)[C@H](O)[C@H](C)[C@@H](O)[C@H]1C	0.18	> 128	70	–
CC[C@H]1OC(=O)[C@H](C)[C@@H](O[C@@H]2C[C@@](C)(OC)[C@@H](O)[C@H](C)O2)[C@H](C)[C@@H](O[C@@H]2O[C@H](C)C[C@H](N(C)CC3(C)CC3)[C@H]2O)[C@](C)(O)C[C@@H](C)[C@H](O)[C@H](C)[C@@H](O)[C@]1(C)O	2	64 (≈ 81 µM)	–	–
CC[C@H]1OC(=O)[C@H](C)[C@@H](O[C@@H]2C[C@@](C)(OC)[C@@H](O)[C@H](C)O2)[C@H](C)[C@@H](O[C@@H]2O[C@H](C)C[C@H](N(C)C3COC3)[C@H]2O)[C@](C)(O)C[C@@H](C)[C@H](O)[C@H](C)[C@@H](O)[C@]1(C)O	5.7	32 (≈ 41.1 µM)	–	–
CC[C@H]1OC(=O)[C@H](C)[C@@H](O[C@@H]2C[C@@](C)(OC)[C@@H](O)[C@H](C)O2)[C@H](C)[C@@H](O[C@@H]2O[C@H](C)C[C@H](N(C)C[C@H](C)O)[C@H]2O)[C@](C)(O)C[C@@H](C)[C@H](O)[C@H](C)[C@@H](O)[C@]1(C)O	0.36	128 (≈ 164 µM)	95	16
CC[C@H]1OC(=O)[C@H](C)[C@@H](O[C@@H]2C[C@@](C)(OC)[C@@H](O)[C@H](C)O2)[C@H](C)[C@@H](O[C@@H]2O[C@H](C)C[C@H](N(C)C(C)C)[C@H]2O)[C@](C)(O)C[C@@H](C)[C@H](O)[C@H](C)[C@@H](O)[C@]1(C)O	0.26	32 (≈ 41.9 µM)	76	80
CC[C@H]1OC(=O)[C@H](C)[C@@H](O[C@@H]2C[C@@](C)(OC)[C@@H](O)[C@H](C)O2)[C@H](C)[C@@H](O[C@@H]2O[C@H](C)C[C@H](N(C)C3CCC3)[C@H]2O)[C@](C)(O)C[C@@H](C)[C@H](O)[C@H](C)[C@@H](O)[C@]1(C)O	0.35	128 (≈ 165 µM)	90	38
